{"source": "ChEMBL document CHEMBL5257020", "about": "“Discovery of a 9-mer Cationic Peptide (LTX-315) as a Potential First in Class Oncolytic Peptide” (J Med Chem, 2016)", "key": {"Cytochrome P450 3A4 [1]": {"target": "T1, Cytochrome P450 3A4 (Homo sapiens, UniProt P08684)", "T1 sequence (P08684 whole entry)": "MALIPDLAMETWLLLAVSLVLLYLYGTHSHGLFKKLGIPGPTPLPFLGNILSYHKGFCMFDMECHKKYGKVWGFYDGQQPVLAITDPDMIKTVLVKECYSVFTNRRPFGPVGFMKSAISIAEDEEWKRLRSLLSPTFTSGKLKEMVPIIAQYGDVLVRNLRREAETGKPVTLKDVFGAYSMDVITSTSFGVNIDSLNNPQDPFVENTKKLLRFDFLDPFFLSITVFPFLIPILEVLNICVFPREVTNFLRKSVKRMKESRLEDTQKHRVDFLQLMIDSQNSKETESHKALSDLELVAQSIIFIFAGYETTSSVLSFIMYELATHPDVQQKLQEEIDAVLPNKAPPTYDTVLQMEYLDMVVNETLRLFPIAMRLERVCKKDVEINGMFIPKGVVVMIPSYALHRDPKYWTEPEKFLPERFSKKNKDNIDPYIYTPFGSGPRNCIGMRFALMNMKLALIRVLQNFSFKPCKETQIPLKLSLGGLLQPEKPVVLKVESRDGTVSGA", "assay": "Inhibition of CYP3A4 in human liver microsomes using midazolam as substrate assessed as reduction in substrate hydroxylation incubated for 30 mins in presence of beta-NADPH measured by LC-MS/MS analysis", "format": "ADME, Microsome", "summary_of_the_method": "(§1)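 Pooled human liver microsomes (50 donors) in 100 mM phosphate, pH 7.4, with 2 mM β-NADPH. Protein 0.1 mg/mL (2A6, 2C8, 2C9, 2E1, 3A4) or 0.3 mg/mL (1A2, 2B6, 2C19, 2D6). Test article 0–100 μM final, preincubated ~37 °C 5 or 30 min before isoform-selective substrate. Quenched in methanol with internal standard. Metabolite measured by LC–MS/MS against standard curve. Duplicates, with selective inhibitor positive controls.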"}, "[2]": {"assay": "Stability in pooled and cryopreserved rat hepatocytes assessed as intrinsic clearance measured per 10^6 cells at 1 uM measured for 90 mins by LC-MS/MS analysis", "format": "ADME, cell-based, Hepatocyte", "conditions": "read-out: CLH", "summary_of_the_method": "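Pooled cryopreserved hepatocytes at 0.5 million cells/mL, incubated at about 37 °C with 1 μM initial peptide. Supernatant after centrifugation analysed by LC–MS/MS (MRM) using a D-Trp7,9,10-substance P internal standard. Peak height was referenced to time zero, and t1/2 = −0.693/slope of ln concentration vs time. Clint = 0.693/t1/2 × Vinc per million cells. Testosterone, midazolam and 4-methylumbelliferone were the positive controls. Duplicates; mean of two experiments.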"}, "[3]": {"assay": "Ratio of drug concentration in human blood to plasma measured after 60 mins by LC-MS/MS analysis", "format": "ADME, cell-free", "summary_of_the_method": "(§2)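 Pooled fresh whole blood (≥3 male and 3 female human, beagle dog or rat donors) spiked to 200 ng/mL. Incubated ~37 °C on rotary mixer over 0–120 min. Hematocrit determined. Blood and plasma analysed by LC–MS/MS. Blood/plasma ratio = Cb/C. Cell association = {[C(1 − H)]/Cb} × 100. Values at 60 min, mean of two independent measurements.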"}, "[4]": {"assay": "Drug uptake in rat Red blood cells at 60 mins by LC-MS/MS analysis", "format": "ADME, cell-based", "conditions": "erythrocyte, 1 h", "summary_of_the_method": "as §2"}, "Cytochrome P450 2C8": {"target": "Cytochrome P450 2C8 (Homo sapiens, UniProt P10632)", "sequence (P10632 whole entry)": "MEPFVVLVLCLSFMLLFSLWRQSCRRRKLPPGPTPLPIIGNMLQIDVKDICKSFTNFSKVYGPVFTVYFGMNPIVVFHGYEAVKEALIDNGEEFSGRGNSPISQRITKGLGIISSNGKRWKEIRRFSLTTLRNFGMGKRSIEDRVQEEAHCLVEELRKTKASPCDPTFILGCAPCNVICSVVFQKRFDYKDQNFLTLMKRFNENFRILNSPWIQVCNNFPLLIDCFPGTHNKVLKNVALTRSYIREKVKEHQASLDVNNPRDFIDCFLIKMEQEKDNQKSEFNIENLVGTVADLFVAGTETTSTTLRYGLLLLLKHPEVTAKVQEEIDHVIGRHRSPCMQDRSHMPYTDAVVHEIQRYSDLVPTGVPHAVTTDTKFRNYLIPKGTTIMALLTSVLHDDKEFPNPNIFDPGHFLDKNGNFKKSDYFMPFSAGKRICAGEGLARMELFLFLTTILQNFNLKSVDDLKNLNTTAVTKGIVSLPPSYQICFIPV", "assay": "Inhibition of CYP2C8 in human liver microsomes using paclitaxel as substrate assessed as reduction in substrate hydroxylation incubated for 30 mins in presence of beta-NADPH measured by LC-MS/MS analysis", "format": "ADME, Microsome", "summary_of_the_method": "as §1"}, "[5]": {"assay": "Protein binding in Han Wistar rat plasma assessed as bound fraction at 200 to 1000 ng/ml incubated for 20 hrs in presence of AEBSF by LC-MS/MS analysis", "format": "ADME, cell-free", "conditions": "dose 200-1000 ng/ml, read-out: PPB", "summary_of_the_method": "(§3)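 Pooled plasma (human volunteers; Han Wistar rat; Beagle dog) containing AEBSF 1 mg/mL. Spiked to 200, 500 or 1000 ng/mL final, in duplicate. Ultracentrifuged 45 000 rpm, 37 °C, 20 h. Supernatant quantified by LC–MS/MS. % bound = [(C − CS)/C] × 100. Values are upper limits because of residual degradation.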"}, "[6]": {"assay": "Half life in human plasma measured by RP-HPLC analysis", "format": "ADME, cell-free"}, "[7]": {"assay": "Ratio of drug concentration in Beagle dog blood to plasma measured after 60 mins by LC-MS/MS analysis", "format": "ADME, cell-free, Canis lupus familiaris", "summary_of_the_method": "as §2"}, "Cytochrome P450 3A4 [8]": {"target": "T1, Cytochrome P450 3A4", "assay": "Inhibition of CYP3A4 in human liver microsomes using testosterone as substrate assessed as reduction in substrate hydroxylation incubated for 30 mins in presence of beta-NADPH measured by LC-MS/MS analysis", "format": "ADME, Microsome", "summary_of_the_method": "as §1"}, "Cytochrome P450 2E1 [9]": {"target": "T2, Cytochrome P450 2E1 (Homo sapiens, UniProt P05181)", "T2 sequence (P05181 whole entry)": "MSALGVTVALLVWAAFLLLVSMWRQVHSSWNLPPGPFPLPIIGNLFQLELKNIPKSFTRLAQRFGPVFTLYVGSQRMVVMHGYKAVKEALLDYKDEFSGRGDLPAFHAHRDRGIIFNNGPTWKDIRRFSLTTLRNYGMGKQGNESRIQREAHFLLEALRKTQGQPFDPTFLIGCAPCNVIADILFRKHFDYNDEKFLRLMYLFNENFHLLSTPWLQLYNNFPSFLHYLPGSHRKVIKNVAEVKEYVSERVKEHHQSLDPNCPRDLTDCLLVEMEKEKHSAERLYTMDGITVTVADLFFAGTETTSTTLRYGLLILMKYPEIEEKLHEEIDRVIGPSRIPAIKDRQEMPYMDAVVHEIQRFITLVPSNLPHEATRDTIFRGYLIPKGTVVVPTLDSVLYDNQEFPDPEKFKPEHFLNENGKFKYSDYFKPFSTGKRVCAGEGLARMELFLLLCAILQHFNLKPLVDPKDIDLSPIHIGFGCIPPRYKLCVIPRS", "assay": "Inhibition of CYP2E1 in human liver microsomes using chlorzoxazone as substrate assessed as reduction in substrate hydroxylation incubated for 30 mins in presence of beta-NADPH measured by LC-MS/MS analysis", "format": "ADME, Microsome", "summary_of_the_method": "as §1"}, "Cytochrome P450 2C19 [10]": {"target": "T3, Cytochrome P450 2C19 (Homo sapiens, UniProt P33261)", "T3 sequence (P33261 whole entry)": "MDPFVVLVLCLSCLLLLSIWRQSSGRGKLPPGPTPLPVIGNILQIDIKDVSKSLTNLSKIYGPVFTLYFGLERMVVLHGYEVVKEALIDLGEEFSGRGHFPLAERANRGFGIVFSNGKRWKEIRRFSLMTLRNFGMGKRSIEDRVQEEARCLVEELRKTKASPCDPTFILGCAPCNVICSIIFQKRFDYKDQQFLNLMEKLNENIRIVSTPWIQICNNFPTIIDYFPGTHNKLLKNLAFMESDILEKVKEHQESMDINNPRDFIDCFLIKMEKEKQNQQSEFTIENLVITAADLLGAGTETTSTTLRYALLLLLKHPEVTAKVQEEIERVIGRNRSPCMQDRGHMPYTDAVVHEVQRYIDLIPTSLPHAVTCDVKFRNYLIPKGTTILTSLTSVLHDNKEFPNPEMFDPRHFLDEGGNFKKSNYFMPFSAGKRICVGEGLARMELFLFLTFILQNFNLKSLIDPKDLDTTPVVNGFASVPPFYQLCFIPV", "assay": "Inhibition of CYP2C19 in human liver microsomes using (S)-mephenytoin as substrate assessed as reduction in substrate hydroxylation incubated for 30 mins in presence of beta-NADPH measured by LC-MS/MS analysis", "format": "ADME, Microsome", "summary_of_the_method": "as §1"}, "[11]": {"assay": "Ratio of drug concentration in rat blood to plasma measured after 60 mins by LC-MS/MS analysis", "format": "ADME, cell-free", "summary_of_the_method": "as §2"}, "Cytochrome P450 2C19 [12]": {"target": "T3, Cytochrome P450 2C19", "assay": "Inhibition of CYP2C19 in human liver microsomes using (S)-mephenytoin as substrate assessed as reduction in substrate hydroxylation incubated for 5 mins in presence of beta-NADPH measured by LC-MS/MS analysis", "format": "ADME, Microsome", "summary_of_the_method": "as §1"}, "[13]": {"assay": "Protein binding in human plasma assessed as bound fraction at 200 to 1000 ng/ml incubated for 20 hrs in presence of AEBSF by LC-MS/MS analysis", "format": "ADME, cell-free", "conditions": "dose 200-1000 ng/ml, read-out: PPB", "summary_of_the_method": "as §3"}, "Cytochrome P450 1A2 [14]": {"target": "T4, Cytochrome P450 1A2 (Homo sapiens, UniProt P05177)", "T4 sequence (P05177 whole entry)": "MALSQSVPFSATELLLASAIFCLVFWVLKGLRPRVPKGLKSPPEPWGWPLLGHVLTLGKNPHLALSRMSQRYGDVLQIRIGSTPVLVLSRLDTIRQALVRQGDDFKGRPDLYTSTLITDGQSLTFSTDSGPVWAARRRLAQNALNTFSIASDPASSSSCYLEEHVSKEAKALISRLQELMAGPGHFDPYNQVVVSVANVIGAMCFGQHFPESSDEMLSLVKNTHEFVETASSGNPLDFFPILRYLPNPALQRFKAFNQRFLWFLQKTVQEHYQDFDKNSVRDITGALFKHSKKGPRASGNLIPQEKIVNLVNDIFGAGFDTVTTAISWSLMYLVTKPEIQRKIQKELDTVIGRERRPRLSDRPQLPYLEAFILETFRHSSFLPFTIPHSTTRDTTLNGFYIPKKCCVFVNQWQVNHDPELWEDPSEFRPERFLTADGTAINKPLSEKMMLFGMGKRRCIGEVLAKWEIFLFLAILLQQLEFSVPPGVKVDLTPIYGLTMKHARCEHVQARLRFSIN", "assay": "Inhibition of CYP1A2 in human liver microsomes using as phenacetin substrate assessed as reduction in O-deethylation of phenacetin incubated for 5 mins in presence of beta-NADPH by LC-MS/MS analysis", "format": "ADME, Microsome", "summary_of_the_method": "as §1"}, "Cytochrome P450 2E1 [15]": {"target": "T2, Cytochrome P450 2E1", "assay": "Inhibition of CYP2E1 in human liver microsomes using chlorzoxazone as substrate assessed as reduction in substrate hydroxylation incubated for 5 mins in presence of beta-NADPH measured by LC-MS/MS analysis", "format": "ADME, Microsome", "summary_of_the_method": "as §1"}, "[16]": {"assay": "Stability in pooled and cryopreserved rat hepatocytes assessed as half life at 1 uM measured for 90 mins by LC-MS/MS analysis", "format": "ADME, cell-based, Hepatocyte", "summary_of_the_method": "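Pooled cryopreserved rat or human hepatocytes, 0.5 million cells/mL, ~37 °C, peptide at 1 μM initial. Supernatants analysed by LC–MS/MS with peak height referenced to time zero. t1/2 = −0.693/slope of ln concentration vs time. Duplicate experiments. Testosterone, midazolam and 4-methylumbelliferone served as metabolic-competence controls.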"}, "Cytochrome P450 1A2 [17]": {"target": "T4, Cytochrome P450 1A2", "assay": "Inhibition of CYP1A2 in human liver microsomes using as phenacetin substrate assessed as reduction in O-deethylation of phenacetin incubated for 30 mins in presence of beta-NADPH by LC-MS/MS analysis", "format": "ADME, Microsome", "summary_of_the_method": "as §1"}, "[18]": {"assay": "Drug uptake in human red blood cells at 60 mins by LC-MS/MS analysis", "format": "ADME, cell-based", "conditions": "erythrocyte, 1 h", "summary_of_the_method": "as §2"}, "Cytochrome P450 2A6": {"target": "Cytochrome P450 2A6 (Homo sapiens, UniProt P11509)", "sequence (P11509 whole entry)": "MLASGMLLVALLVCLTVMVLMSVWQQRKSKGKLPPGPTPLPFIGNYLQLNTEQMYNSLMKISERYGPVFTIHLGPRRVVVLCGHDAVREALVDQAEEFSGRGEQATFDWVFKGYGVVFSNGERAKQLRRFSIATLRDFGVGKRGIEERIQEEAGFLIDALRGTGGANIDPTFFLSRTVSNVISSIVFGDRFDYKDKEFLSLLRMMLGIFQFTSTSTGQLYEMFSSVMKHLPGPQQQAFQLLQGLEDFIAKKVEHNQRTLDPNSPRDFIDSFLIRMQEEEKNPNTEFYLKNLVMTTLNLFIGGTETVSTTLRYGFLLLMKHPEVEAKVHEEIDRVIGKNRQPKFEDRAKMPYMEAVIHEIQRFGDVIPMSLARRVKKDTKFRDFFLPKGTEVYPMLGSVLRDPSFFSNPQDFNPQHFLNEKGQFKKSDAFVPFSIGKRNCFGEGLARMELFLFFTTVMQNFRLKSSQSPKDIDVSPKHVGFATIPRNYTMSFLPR", "assay": "Inhibition of CYP2A6 in human liver microsomes using coumarin as substrate assessed as reduction in substrate hydroxylation incubated for 5 mins in presence of beta-NADPH measured by LC-MS/MS analysis", "format": "ADME, Microsome", "summary_of_the_method": "as §1"}, "Cytochrome P450 2D6": {"target": "Cytochrome P450 2D6 (Homo sapiens, UniProt P10635)", "sequence (P10635 whole entry)": "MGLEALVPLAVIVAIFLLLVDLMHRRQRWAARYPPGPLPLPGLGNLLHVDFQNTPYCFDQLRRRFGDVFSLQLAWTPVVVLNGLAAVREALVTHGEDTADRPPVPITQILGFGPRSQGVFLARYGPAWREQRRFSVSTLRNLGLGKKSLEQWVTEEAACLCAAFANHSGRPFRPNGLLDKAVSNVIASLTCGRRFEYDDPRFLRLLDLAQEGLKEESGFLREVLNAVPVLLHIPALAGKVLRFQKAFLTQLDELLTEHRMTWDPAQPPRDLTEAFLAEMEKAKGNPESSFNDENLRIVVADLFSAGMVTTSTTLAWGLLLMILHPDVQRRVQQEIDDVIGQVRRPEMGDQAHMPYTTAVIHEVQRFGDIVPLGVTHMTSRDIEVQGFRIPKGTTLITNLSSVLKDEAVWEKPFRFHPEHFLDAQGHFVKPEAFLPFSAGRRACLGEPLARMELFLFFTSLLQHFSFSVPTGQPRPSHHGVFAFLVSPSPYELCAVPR", "assay": "Inhibition of CYP2D6 in human liver microsomes using bufuralol as substrate assessed as reduction in substrate hydroxylation incubated for 5 mins in presence of beta-NADPH measured by LC-MS/MS analysis", "format": "ADME, Microsome", "summary_of_the_method": "as §1"}, "Cytochrome P450 2B6 [19]": {"target": "T5, Cytochrome P450 2B6 (Homo sapiens, UniProt P20813)", "T5 sequence (P20813 whole entry)": "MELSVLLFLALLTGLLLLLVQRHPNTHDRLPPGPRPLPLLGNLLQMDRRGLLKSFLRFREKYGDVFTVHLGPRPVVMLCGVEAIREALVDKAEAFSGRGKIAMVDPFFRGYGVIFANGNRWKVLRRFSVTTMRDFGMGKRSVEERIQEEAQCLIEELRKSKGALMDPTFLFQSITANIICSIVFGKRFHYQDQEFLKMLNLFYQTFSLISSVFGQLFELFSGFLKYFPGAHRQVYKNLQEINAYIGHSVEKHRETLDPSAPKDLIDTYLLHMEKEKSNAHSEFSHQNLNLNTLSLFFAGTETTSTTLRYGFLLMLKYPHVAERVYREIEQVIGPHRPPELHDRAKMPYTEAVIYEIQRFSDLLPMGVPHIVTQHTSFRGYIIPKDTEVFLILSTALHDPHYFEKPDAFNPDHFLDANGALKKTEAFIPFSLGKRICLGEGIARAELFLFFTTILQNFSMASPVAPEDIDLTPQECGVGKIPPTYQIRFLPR", "assay": "Inhibition of CYP2B6 in human liver microsomes using bupropion as substrate assessed as reduction in substrate hydroxylation incubated for 5 mins in presence of beta-NADPH measured by LC-MS/MS analysis", "format": "ADME, Microsome", "summary_of_the_method": "as §1"}, "Cytochrome P450 2B6 [20]": {"target": "T5, Cytochrome P450 2B6", "assay": "Inhibition of CYP2B6 in human liver microsomes using bupropion as substrate assessed as reduction in substrate hydroxylation incubated for 30 mins in presence of beta-NADPH measured by LC-MS/MS analysis", "format": "ADME, Microsome", "summary_of_the_method": "as §1"}}, "note": "Where a SMILES comes first, the peptide text is derived from it. [ ]: non-standard residue; d: D form. ξ: configuration not given here. ξDip = NC(C(=O)O)C(c1ccccc1)c1ccccc1", "data": [{"smiles": "NCCCC[C@H](NC(=O)C(NC(=O)[C@H](Cc1c[nH]c2ccccc12)NC(=O)[C@H](CCCCN)NC(=O)[C@H](CCCCN)NC(=O)[C@H](Cc1c[nH]c2ccccc12)NC(=O)[C@H](Cc1c[nH]c2ccccc12)NC(=O)[C@H](CCCCN)NC(=O)[C@@H](N)CCCCN)C(c1ccccc1)c1ccccc1)C(N)=O", "note": "(stereo partly drawn) (H-KKWWKKW[ξDip]K-NH2)", "values": [{"measurement": "IC50", "setting": "Cytochrome P450 3A4 [1]", "value": 63.7, "unit": "µM"}, {"measurement": "hepatocyte CLint at 1 µM", "setting": "[2]", "value": 20, "unit": "µL/min/1e6 cells"}, {"measurement": "blood plasma ratio at 1 h", "setting": "[3]", "value": 0.76}, {"measurement": "Drug uptake", "setting": "[4]", "value": 44, "unit": "%"}, {"measurement": "IC50", "setting": "Cytochrome P450 2C8", "value": 7.9, "unit": "µM"}, {"measurement": "fraction unbound at 20 h", "setting": "[5]", "value": "> 0.25"}, {"measurement": "half-life", "setting": "[6]", "value": 2.67, "unit": "h"}, {"measurement": "blood plasma ratio at 1 h", "setting": "[7]", "value": 2.19}, {"measurement": "IC50", "setting": "Cytochrome P450 3A4 [8]", "value": 12.1, "unit": "µM"}, {"measurement": "IC50", "setting": "Cytochrome P450 2E1 [9]", "value": 30, "unit": "µM"}, {"measurement": "IC50", "setting": "Cytochrome P450 2C19 [10]", "value": "> 100", "unit": "µM"}, {"measurement": "blood plasma ratio at 1 h", "setting": "[11]", "value": 1.03}, {"measurement": "IC50", "setting": "Cytochrome P450 2C19 [12]", "value": 23.3, "unit": "µM"}, {"measurement": "fraction unbound at 20 h", "setting": "[13]", "value": "> 0.2"}, {"measurement": "IC50", "setting": "Cytochrome P450 1A2 [14]", "value": 37.9, "unit": "µM"}, {"measurement": "IC50", "setting": "Cytochrome P450 2E1 [15]", "value": 30.9, "unit": "µM"}, {"measurement": "half-life at 1 µM", "setting": "[16]", "value": 1.18, "unit": "h"}, {"measurement": "IC50", "setting": "Cytochrome P450 1A2 [17]", "value": "> 100", "unit": "µM"}, {"measurement": "Drug uptake", "setting": "[18]", "value": 27, "unit": "%"}, {"measurement": "IC50", "setting": "Cytochrome P450 2A6", "value": 7, "unit": "µM"}, {"measurement": "IC50", "setting": "Cytochrome P450 2D6", "value": 21.9, "unit": "µM"}, {"measurement": "IC50", "setting": "Cytochrome P450 2B6 [19]", "value": 27.7, "unit": "µM"}, {"measurement": "IC50", "setting": "Cytochrome P450 2B6 [20]", "value": 18.6, "unit": "µM"}]}]}
